Experimental data taken from ChEMBL document CHEMBL3098051, “Rational design and synthesis of novel dibenzo[b,d]furan-1,2,3-triazole conjugates as potent inhibitors of Mycobacterium tuberculosis” (Eur J Med Chem, 2014).
≈ marks a conversion by molar mass, not a printed value.

Assays:
[1] = system: Mycobacterium tuberculosis; assay: Antimycobacterial activity against Mycobacterium tuberculosis H37Rv ATCC 27294 assessed as parasite growth inhibition after 28 days by agar dilution method; assay type: functional; conditions: H37Rv ATCC 27294, 672 h
Method in brief: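 Inoculum from fresh Middlebrook 7H11 agar slants with OADC supplement, adjusted to 1 mg/mL wet weight in 0.05% Tween 80 saline and diluted to about 10^7 cfu/mL. Suspension was spotted onto 7H11 agar tubes containing 10-fold serial drug dilutions and incubated at 37 °C. Read at 28 days. MIC was the lowest concentration completely inhibiting growth, run in triplicate at pH 7.40.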

[2] = Cytotoxicity against HEK293T cells at 50 ug/ml after 72 hrs by MTT assay; assay type: cell-based, HEK-293T; conditions: human, read-out: INH
[3] = Selectivity index, ratio of IC50 for HEK293T cells to MIC for Mycobacterium tuberculosis H37Rv ATCC 27294; assay type: toxicity, cell-based, HEK-293T; conditions: human, read-out: Selectivity Index
Method in brief: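 SI was taken as the approximated IC50 in HEK293T cells (72 h MTT) relative to MIC against H37Rv (agar dilution, 28 days). SI above 10 was counted as nontoxic.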

[4] = system: HEK-293T; assay: Cytotoxicity against HEK293T cells after 72 hrs by MTT assay; assay type: cell-based; conditions: Homo sapiens
Method in brief: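 Human embryonic kidney 293T cells were exposed to compound for 72 h. Viability was read by cellular conversion of MTT to formazan, and percentage growth of cells was reported.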

| SMILES | MIC [1] | cytotoxicity at 72 h, 50 ug/ml [2] | selectivity ratio [3] | IC50 [4] |
| --- | --- | --- | --- | --- |
| CCOC(=O)Cn1cc(-c2ccc3oc4ccccc4c3c2)nn1 | 1.56 µg/mL (≈ 4.85 µM) | 38.8% | > 25 | > 50 µg/mL |
| OCCCCn1cc(-c2ccc3oc4ccccc4c3c2)nn1 | 50 µg/mL (≈ 163 µM) | 21.9% | 1 | > 50 µg/mL |
| c1ccc(Cn2cc(-c3ccc4oc5ccccc5c4c3)nn2)cc1 | 50 µg/mL (≈ 154 µM) | 36.1% | 1 | > 50 µg/mL |
| COc1cccc(Cn2cc(-c3ccc4oc5ccccc5c4c3)nn2)c1 | 0.78 µg/mL (≈ 2.19 µM) | 62.1% | 25 | < 50 µg/mL |
| COc1ccc(Cn2cc(-c3ccc4oc5ccccc5c4c3)nn2)cc1 | 3.12 µg/mL (≈ 8.78 µM) | 52.7% | 16 | 50 µg/mL (≈ 141 µM) |
| Brc1ccc(Cn2cc(-c3ccc4oc5ccccc5c4c3)nn2)cc1 | 0.78 µg/mL (≈ 1.93 µM) | 27.8% | > 25 | > 50 µg/mL |
| Brc1cccc(Cn2cc(-c3ccc4oc5ccccc5c4c3)nn2)c1 | 6.25 µg/mL (≈ 15.5 µM) | 12% | > 10 | > 50 µg/mL |
| O=[N+]([O-])c1ccc(Cn2cc(-c3ccc4oc5ccccc5c4c3)nn2)cc1 | 50 µg/mL (≈ 135 µM) | 46.3% | 1 | 50 µg/mL (≈ 135 µM) |
| COC(=O)c1ccc(Cn2cc(-c3ccc4oc5ccccc5c4c3)nn2)cc1 | 25 µg/mL (≈ 65.2 µM) | 58.1% | 1 | < 50 µg/mL |
| Cc1ccc(C(C)n2cc(-c3ccc4oc5ccccc5c4c3)nn2)cc1 (centres undefined) | 3.12 µg/mL (≈ 8.83 µM) | 43.1% | 16 | 50 µg/mL (≈ 141 µM) |
| COc1ccc(C(C)n2cc(-c3ccc4oc5ccccc5c4c3)nn2)cc1 (centres undefined) | 3.12 µg/mL (≈ 8.45 µM) | 18.9% | > 16 | > 50 µg/mL |
| CC(c1ccc([N+](=O)[O-])cc1)n1cc(-c2ccc3oc4ccccc4c3c2)nn1 (centres undefined) | 25 µg/mL (≈ 65 µM) | 38.9% | 2 | > 50 µg/mL |
| CC(c1ccc2oc3ccccc3c2c1)n1cc(-c2ccc3oc4ccccc4c3c2)nn1 (centres undefined) | 50 µg/mL (≈ 116 µM) | 52.6% | 1 | 50 µg/mL (≈ 116 µM) |
| CC(c1ccc2sc3ccccc3c2c1)n1cc(-c2ccc3oc4ccccc4c3c2)nn1 (centres undefined) | 25 µg/mL (≈ 56.1 µM) | 61.1% | 1 | < 50 µg/mL |
| CC[C@@H](CO)NCCN[C@@H](CC)CO [ETHAMBUTOL] | 3.13 µg/mL (≈ 15.3 µM) | – | – | – |
| NNC(=O)c1ccncc1 [ISONIAZID] | 0.1 µg/mL (≈ 0.729 µM) | – | – | – |
| CO[C@H]1/C=C/O[C@@]2(C)Oc3c(C)c(O)c4c(O)c(c(/C=N/N5CCN(C)CC5)c(O)c4c3C2=O)NC(=O)/C(C)=C\C=C\[C@H](C)[C@H](O)[C@@H](C)[C@@H](O)[C@@H](C)[C@H](OC(C)=O)[C@@H]1C [RIFAMPIN] | 0.2 µg/mL (≈ 0.243 µM) | – | – | – |
